The source of these data is ChEMBL document CHEMBL4808195, “Discovery of heterocyclic substituted dihydropyrazoles as potent anticancer agents” (Bioorg Med Chem Lett, 2021).

For orientation: inhibition means the change of the read-out against control, counted positive when it falls. The pIC50 is the IC50 on a negative log10 scale, so that one unit is a factor of ten.

Test [1] has as its system HCC1806. In words: Anticancer activity against human HCC1806 cells assessed as inhibition of cell growth at 10 uM measured by SRB method. Type of test: functional. A general note: In SRB staining, fixed cells bind dye roughly in proportion to their protein.
A further test relates to MDA-MB-231. In words: Anticancer activity against human MDA-MB-231 cells assessed as inhibition of cell growth at 10 uM measured by SRB method. Type of test: functional.
The test system of a further test is NCI-H1975. Description: Anticancer activity against human NCI-H1975 cells assessed as inhibition of cell growth at 10 uM measured by SRB method. In kind it is functional.
Test [2] relates to HCC1806. In words: Anticancer activity against human HCC1806 cells assessed as inhibition of cell proliferation. Type of test: functional, cell-based.
Another test concerns HCT-116. Description: Anticancer activity against human HCT-116 cells assessed as inhibition of cell proliferation. In kind it is functional, cell-based.
For a further test, the system named is HeLa. Description: Anticancer activity against human HeLa cells assessed as inhibition of cell proliferation. In kind it is functional, cell-based.
Another test concerns A549. In words: Anticancer activity against human A549 cells assessed as inhibition of cell proliferation. Type of test: functional, cell-based.
Test [3] deals with HCC1806. Description: Anticancer activity against human HCC1806 cells assessed as inhibition of cell proliferation at 2 to 10 uM measured after 48 hrs by SRB assay. Type of test: functional, cell-based. Conditions: dose 2-10 µM. Summed up:
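HCC1806 cells were exposed to the compound for 24, 48 and 72 h. Proliferation inhibition rate was read by SRB assay at each time point. Experimental triplicates, shown with SD.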

For test [4], the system named is HCC1806. In words: Cell cycle arrest in human HCC1806 cells assessed as increase in cell population at G2/M phase at 2.5 to 5 uM measured after 12 hrs by flowcytometry method. Type of test: functional, cell-based. Conditions: dose 2.5-5 µM. Summed up: (§1)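 HCC1806 cells were treated with the compound for 12 h. Cell-cycle distribution was determined by flow cytometry, and the phase fractions were quantified from experimental duplicates with SD.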

Test [5] has as its system HCC1806. Description: Cell cycle arrest in human HCC1806 cells assessed as decrease in cell population at G1 phase at 2.5 to 5 uM measured after 12 hrs by flowcytometry method. Conditions: dose 2.5-5 µM. Type of test: functional, cell-based. Summed up:
as §1

For test [6], the system named is HCC1806. In words: Cell cycle arrest in human HCC1806 cells assessed as decrease in cell population at S phase at 2.5 to 5 uM measured after 12 hrs by flowcytometry method. Conditions: dose 2.5-5 µM. Type of test: functional, cell-based. Summed up: as §1
Test [7] relates to HCC1806. Description: Cell cycle arrest in human HCC1806 cells assessed as increase in p21 accumulation at 2.5 to 5 uM measured after 12 hrs by western blot assay. The following applies: dose 2.5-5 µM. Type of test: functional, cell-based. Summed up:
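HCC1806 cells were exposed to the compound for 12 h. p21 protein level was detected by immunoblotting, with β-actin as the loading control.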

pIC50: −log10 of the molar value. Active and inactive are the calls of the source. The rule behind the calls is not given here.

Consider `CN1CCN(c2ccc(C3=NN(S(=O)(=O)c4ccc(C#N)cc4)C(c4ccc(N(C)C)cc4)C3)cc2)CC1` (centres undefined), for which the inhibition at 10 µM in the test with HCC1806 [1] amounted to 99.8%; in the test with MDA-MB-231 it was 99.8%; in the test with NCI-H1975, 100%. The pIC50 in the test on HCC1806 [2] was 5.52; in the test with HCT-116 it was 5.44; with HeLa, 5.52; in the test with A549 it was 5.44. Besides, the result in the test on HCC1806 [3], in the test with HCC1806 [4], in the test with HCC1806 [5], in the test on HCC1806 [6] and in the test with HCC1806 [7] was Active.

With `CN1CCN(c2ccc(C3=NN(C(=O)c4ccc(C(F)(F)F)cc4)C(c4ccc(N(C)C)cc4)C3)cc2)CC1` (centres undefined), the inhibition at 10 µM in the test on HCC1806 [1] was 84.1%; with MDA-MB-231, 55.4%; with NCI-H1975, 93.2%. Moreover, the pIC50 with HCC1806 [2] was 5.27; in the test with HCT-116, under 5.00; with HeLa, under 4.00; in the test with A549 it was under 5.00.

`CN1CCN(c2ccc(C3=NN(S(=O)(=O)c4ccc(Br)cc4)C(c4ccc(N(C)C)cc4)C3)cc2)CC1` (centres undefined): the figures for the inhibition at 10 µM with HCC1806 [1], with MDA-MB-231 and with NCI-H1975 were 87.1%, 23.7% and 70.8%, respectively. The pIC50 with HCC1806 [2] is 5.06; with HCT-116 it was under 5.00; with HeLa, under 5.00; with A549, under 5.00.

Regarding `CN1CCN(c2ccc(C3=NN(S(=O)(=O)c4ccc(F)cc4)C(c4ccc(N(C)C)cc4)C3)cc2)CC1` (centres undefined), the values for the inhibition at 10 µM in the test on HCC1806 [1], in the test on MDA-MB-231 and in the test with NCI-H1975 were 92.3%, 15.7% and 95.7%, respectively. For the same compound, the pIC50 was 5.21 with HCC1806 [2], under 5.00 in the test with HCT-116, under 5.00 with HeLa and 5.02 in the test on A549.

For the compound `CN(C)c1ccc(C2CC(c3ccc(-n4cncn4)cc3)=NN2C(=O)c2cc(Cl)cc(Cl)c2)cc1` (centres undefined), the inhibition at 10 µM stood at 5.3% in the test with HCC1806 [1], 9.4% in the test with MDA-MB-231 and 8.4% in the test with NCI-H1975.

As to `C=C(C)C(=O)N1N=C(c2ccc(-n3ccnc3)cc2)CC1c1ccc(N(C)C)cc1` (centres undefined), the inhibition at 10 µM in the test with HCC1806 [1] was 1.6%; in the test with MDA-MB-231, 4.3%; in the test on NCI-H1975, -3.7%.

With `CN1CCN(c2ccc(C3=NN(S(=O)(=O)c4ccc(C(F)(F)F)cc4)C(c4ccc(N(C)C)cc4)C3)cc2)CC1` (centres undefined), the inhibition at 10 µM in the test with HCC1806 [1] worked out at 27%; in the test on MDA-MB-231 it was 12.1%; with NCI-H1975 it was 18.9%.

`CN(C)c1ccc(C2CC(c3ccc(-n4cncn4)cc3)=NN2S(=O)(=O)c2ccc(C#N)cc2)cc1` (centres undefined): the inhibition at 10 µM was determined as 35.1% in the test on HCC1806 [1], 32.8% with MDA-MB-231 and 22.6% in the test on NCI-H1975.

Turning to `CN(C)c1ccc(C2CC(c3ccc(-n4ccnc4)cc3)=NN2S(=O)(=O)c2ccc([N+](=O)[O-])cc2)cc1` (centres undefined), the inhibition at 10 µM turned out to be 46.6% in the test with HCC1806 [1], 41.5% in the test on MDA-MB-231 and 53% in the test on NCI-H1975.

Consider `CN(C)c1ccc(C2CC(c3ccc(-n4cncn4)cc3)=NN2C(=O)c2ccc(C(F)(F)F)cc2)cc1` (centres undefined), for which the figures for the inhibition at 10 µM in the test on HCC1806 [1], with MDA-MB-231 and in the test with NCI-H1975 were 7%, 16.7% and 11.5%, respectively.

`CC(=O)N1N=C(c2ccc(N3CCN(C)CC3)cc2)CC1c1ccc(N(C)C)cc1` (centres undefined): the inhibition at 10 µM in the test with HCC1806 [1] was -0.8%; in the test on MDA-MB-231 it was -1%; in the test on NCI-H1975, -1.9%.

For `CN1CCN(c2ccc(C3=NN(S(C)(=O)=O)C(c4ccc(N(C)C)cc4)C3)cc2)CC1` (centres undefined), the inhibition at 10 µM is -18.5% in the test on HCC1806 [1], 0.6% in the test with MDA-MB-231 and -1.3% in the test on NCI-H1975.

Turning to `CN1CCN(c2ccc(C3=NN(S(=O)(=O)c4ccc(OC(F)(F)F)cc4)C(c4ccc(N(C)C)cc4)C3)cc2)CC1` (centres undefined), the inhibition at 10 µM with HCC1806 [1] stood at 70.8%; in the test on MDA-MB-231, 10.6%; in the test on NCI-H1975, 26.5%.

For the compound `Cc1ccc(C(=O)N2N=C(c3ccc(N4CCN(C)CC4)cc3)CC2c2ccc(N(C)C)cc2)cc1` (centres undefined), the inhibition at 10 µM with HCC1806 [1] was -2.5%; in the test with MDA-MB-231, -0.7%; in the test on NCI-H1975 it was -0.4%.

Take `CC(=O)N1N=C(c2ccc(-n3ccnc3)cc2)CC1c1ccc(N(C)C)cc1` (centres undefined): the inhibition at 10 µM with HCC1806 [1] is -9.7%; with MDA-MB-231 it was 5%; with NCI-H1975, -2.1%.

`CN(C)c1ccc(C2CC(c3ccc(-n4ccnc4)cc3)=NN2C(=O)c2cc(Cl)cc(Cl)c2)cc1` (centres undefined): the inhibition at 10 µM worked out at 44.5% with HCC1806 [1], 48.8% with MDA-MB-231 and 58.7% in the test with NCI-H1975.

As for `CN1CCN(c2ccc(C3=NN(C(=O)/C=C/c4ccccc4)C(c4ccc(N(C)C)cc4)C3)cc2)CC1` (centres undefined), the values for the inhibition at 10 µM in the test on HCC1806 [1], with MDA-MB-231 and in the test on NCI-H1975 were 71%, 35.9% and 81%, respectively. The pIC50 with HCC1806 [2] is 5.04; with HCT-116, under 5.00; with HeLa, under 5.00; in the test with A549, under 5.00.

In the case of `CN(C)c1ccc(C2CC(c3ccc(-n4ccnc4)cc3)=NN2S(=O)(=O)c2ccc(C#N)cc2)cc1` (centres undefined), the inhibition at 10 µM was found to be 4.7% in the test on HCC1806 [1], 7.1% with MDA-MB-231 and 0.7% in the test on NCI-H1975.

In the case of `Cc1ccc(S(=O)(=O)N2N=C(c3ccc(-n4ccnc4)cc3)CC2c2ccc(N(C)C)cc2)cc1` (centres undefined), the figures for the inhibition at 10 µM in the test with HCC1806 [1], with MDA-MB-231 and in the test with NCI-H1975 were 66%, 50.8% and 50.5%, respectively.

As for `CN(C)c1ccc(C2CC(c3ccc(-n4cncn4)cc3)=NN2S(=O)(=O)c2ccc(F)cc2)cc1` (centres undefined), the inhibition at 10 µM with HCC1806 [1] was 24.1%; with MDA-MB-231, 12.1%; with NCI-H1975 it was -0.5%.

On to `COC(=O)CC(=O)N1N=C(c2ccc(-n3cncn3)cc2)CC1c1ccc(N(C)C)cc1` (centres undefined), for which the inhibition at 10 µM is -7.8% in the test with HCC1806 [1], 6.8% with MDA-MB-231 and 1.5% with NCI-H1975.

In the case of `CN(C)c1ccc(C2CC(c3ccc(-n4ccnc4)cc3)=NN2C(=O)c2ccc(F)cc2)cc1` (centres undefined), the results for the inhibition at 10 µM with HCC1806 [1], in the test with MDA-MB-231 and in the test on NCI-H1975 were 7.1%, 9.4% and -3.5%, respectively.

On to `CN1CCN(c2ccc(C3=NN(C(=O)c4ccc(F)cc4)C(c4ccc(N(C)C)cc4)C3)cc2)CC1` (centres undefined), for which the values for the inhibition at 10 µM with HCC1806 [1], in the test with MDA-MB-231 and in the test with NCI-H1975 were 31.8%, 3.5% and 32.2%, respectively.

Consider `CN(C)c1ccc(C2CC(c3ccc(-n4cncn4)cc3)=NN2C(=O)Cc2ccccc2)cc1` (centres undefined), for which the inhibition at 10 µM was -6.9% with HCC1806 [1], 2.9% in the test on MDA-MB-231 and -4% in the test on NCI-H1975.

`CN(C)c1ccc(C2CC(c3ccc(-n4ccnc4)cc3)=NN2C(=O)c2ccc(C(F)(F)F)cc2)cc1` (centres undefined): the inhibition at 10 µM was found to be 28% in the test on HCC1806 [1], 17.9% with MDA-MB-231 and 15% with NCI-H1975.

With `CN(C)c1ccc(C2CC(c3ccc(-n4ccnc4)cc3)=NN2)cc1` (centres undefined), the results for the inhibition at 10 µM in the test with HCC1806 [1], with MDA-MB-231 and in the test on NCI-H1975 were -20.9%, 7.6% and 0.1%, respectively.

In the case of `COC(=O)CC(=O)N1N=C(c2ccc(N3CCN(C)CC3)cc2)CC1c1ccc(N(C)C)cc1` (centres undefined), the inhibition at 10 µM is -8.3% in the test on HCC1806 [1], -0.4% in the test on MDA-MB-231 and -2.2% in the test with NCI-H1975.

As to `COC(=O)CC(=O)N1N=C(c2ccc(-n3ccnc3)cc2)CC1c1ccc(N(C)C)cc1` (centres undefined), the inhibition at 10 µM with HCC1806 [1] is 2.1%; in the test on MDA-MB-231, 2.3%; in the test with NCI-H1975, -0.1%.
